Test results from ChEMBL document CHEMBL1140884, “Oligodeoxyribonucleotide-based antagonists for Toll-like receptors 7 and 9” (2009).
Calls of active or inactive are those of the source. The rule behind the calls is not given here.

Experiments:
PBMC [1] = assay: Induction of TNFalpha secretion in human PBMC; assay type: functional, cell-based
Procedure, shortened: (§1)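 Human PBMCs (5×10^6/mL; 1×10^6 per well) were cultured 24 h with TLR9 agonist 5 µg/mL or TLR7/8 agonist 100 µg/mL, alone or with antagonist at 1:4. Compounds were dissolved in PBS. Supernatant cytokines were measured by Luminex human 25-plex bead assay. One representative donor of six.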

PBMC [2] = assay: Inhibition of 5'-UGCUGUUCUG-X-GUCUUGUCGU-5'-induced chemokines secretion in human PBMC at 1:5 agonist to drug ratio; assay type: functional, cell-based
Procedure, shortened: (§2)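 Human PBMCs isolated from healthy volunteer blood by Ficoll gradient, cultured at 1×10^6/200 μL in supplemented RPMI 1640 with 10% heat-inactivated FBS. Treated for 24 h with agonist and/or antagonist dissolved in PBS; TLR9 agonist at 5 μg/mL, TLR7/8 agonist at 100 μg/mL. Supernatant cytokines/chemokines by Luminex human 25-plex bead assay; unstimulated cells as control.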

PBMC [3] = assay: Induction of IFNalpha secretion in human PBMC; assay type: functional, cell-based; procedure, shortened: as §1
[4] = target: Toll-like receptor 7 (Homo sapiens) (UniProt Q9NYK1); assay: Antagonist activity at TLR7/8 in human PBMC assessed as inhibition of 5'-UGCUGUUCUG-X-GUCUUGUCGU-5'-induced NF-kappaB activation in human PBMC at 400 ug/mL treated 1 hr before induction measured after 2 hrs
Toll-like receptor 7 (Homo sapiens), sequence (Q9NYK1 whole entry, looked up): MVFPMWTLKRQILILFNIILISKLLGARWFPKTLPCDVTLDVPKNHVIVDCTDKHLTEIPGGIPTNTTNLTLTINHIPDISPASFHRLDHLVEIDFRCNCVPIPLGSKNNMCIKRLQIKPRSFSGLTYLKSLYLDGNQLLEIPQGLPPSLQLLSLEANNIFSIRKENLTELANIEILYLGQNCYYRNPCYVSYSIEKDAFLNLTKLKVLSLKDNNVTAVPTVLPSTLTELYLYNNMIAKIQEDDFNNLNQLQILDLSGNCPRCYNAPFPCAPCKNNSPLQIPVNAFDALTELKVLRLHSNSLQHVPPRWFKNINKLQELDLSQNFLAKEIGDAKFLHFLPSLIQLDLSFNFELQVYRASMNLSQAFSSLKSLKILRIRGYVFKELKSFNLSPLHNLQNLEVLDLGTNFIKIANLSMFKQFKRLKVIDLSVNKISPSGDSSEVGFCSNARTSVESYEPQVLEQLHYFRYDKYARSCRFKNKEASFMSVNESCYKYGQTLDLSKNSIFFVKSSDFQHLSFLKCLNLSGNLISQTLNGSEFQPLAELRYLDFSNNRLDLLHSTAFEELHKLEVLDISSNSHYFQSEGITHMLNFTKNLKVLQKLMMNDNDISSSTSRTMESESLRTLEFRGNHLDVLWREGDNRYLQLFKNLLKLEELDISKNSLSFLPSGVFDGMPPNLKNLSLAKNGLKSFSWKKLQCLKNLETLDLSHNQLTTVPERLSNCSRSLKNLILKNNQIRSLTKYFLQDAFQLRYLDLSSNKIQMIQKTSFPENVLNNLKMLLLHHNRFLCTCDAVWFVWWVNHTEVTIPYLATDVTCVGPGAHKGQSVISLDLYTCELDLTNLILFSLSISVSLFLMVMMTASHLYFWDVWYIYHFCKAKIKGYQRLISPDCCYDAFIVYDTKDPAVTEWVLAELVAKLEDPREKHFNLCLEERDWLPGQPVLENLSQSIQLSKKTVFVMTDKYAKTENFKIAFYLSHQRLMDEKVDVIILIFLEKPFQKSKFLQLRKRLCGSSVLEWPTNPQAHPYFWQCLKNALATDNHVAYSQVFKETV

[5] = target: T1, Toll-like receptor 9 (Mus musculus) (UniProt Q9EQU3); assay: Agonist activity at mouse TLR9 expressed in HEK293 cells assessed as activation of NF-kappaB at 10 ug/mL by SEAP reporter gene assay; assay type: functional, cell-based
T1 sequence (whole entry): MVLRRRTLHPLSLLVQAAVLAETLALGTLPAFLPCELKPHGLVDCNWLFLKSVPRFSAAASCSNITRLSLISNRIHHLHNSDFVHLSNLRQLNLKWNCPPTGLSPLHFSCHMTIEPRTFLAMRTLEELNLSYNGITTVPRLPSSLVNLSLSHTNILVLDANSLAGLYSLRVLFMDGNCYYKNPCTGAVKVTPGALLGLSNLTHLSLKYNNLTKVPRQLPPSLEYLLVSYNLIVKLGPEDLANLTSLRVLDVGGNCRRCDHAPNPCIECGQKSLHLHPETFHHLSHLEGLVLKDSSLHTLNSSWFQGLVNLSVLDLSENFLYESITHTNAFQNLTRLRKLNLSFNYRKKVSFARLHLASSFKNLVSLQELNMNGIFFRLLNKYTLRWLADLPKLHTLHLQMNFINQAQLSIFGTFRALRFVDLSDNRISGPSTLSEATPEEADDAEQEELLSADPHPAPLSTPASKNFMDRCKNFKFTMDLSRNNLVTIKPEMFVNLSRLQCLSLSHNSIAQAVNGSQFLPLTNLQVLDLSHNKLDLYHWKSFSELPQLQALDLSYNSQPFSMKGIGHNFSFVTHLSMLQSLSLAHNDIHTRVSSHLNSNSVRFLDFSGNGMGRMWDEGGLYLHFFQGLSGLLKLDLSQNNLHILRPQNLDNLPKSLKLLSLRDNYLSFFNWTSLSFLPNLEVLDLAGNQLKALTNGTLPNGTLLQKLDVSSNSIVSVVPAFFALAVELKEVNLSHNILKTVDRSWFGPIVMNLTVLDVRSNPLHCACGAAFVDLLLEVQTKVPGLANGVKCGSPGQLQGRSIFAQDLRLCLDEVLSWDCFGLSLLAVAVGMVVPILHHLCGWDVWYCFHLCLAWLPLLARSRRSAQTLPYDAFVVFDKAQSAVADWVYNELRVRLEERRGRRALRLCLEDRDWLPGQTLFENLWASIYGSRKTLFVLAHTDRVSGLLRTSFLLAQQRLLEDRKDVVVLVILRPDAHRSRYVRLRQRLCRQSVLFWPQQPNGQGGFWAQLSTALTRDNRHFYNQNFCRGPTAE
Procedure, shortened: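 HEK293 cells stably expressing mouse TLR9 were transiently transfected with a SEAP reporter for 6 h. Compounds were added at 10 µg/mL for 18 h. SEAP was read with Quanti-Blue substrate and expressed as fold change in NF-κB activity.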

PBMC [6] = assay: Induction of MIG secretion in human PBMC; assay type: functional, cell-based; procedure, shortened: as §1
PBMC [7] = assay: Induction of MCP1 secretion in human PBMC; assay type: functional, cell-based; procedure, shortened: as §1
PBMC [8] = assay: Inhibition of 5'-TCTGTCRTTCT-X-TCTTRCTGTCT-5'-induced chemokines secretion in human PBMC at 1:5 agonist to drug ratio; assay type: functional, cell-based; procedure, shortened: as §2
PBMC [9] = assay: Induction of MIP1beta secretion in human PBMC; assay type: functional, cell-based; procedure, shortened: as §1
PBMC [10] = assay: (§3) Induction of IP10 secretion in human PBMC; assay type: functional, cell-based; procedure, shortened: as §1
PBMC [11] = assay: Inhibition of 5'-TCTGTCRTTCT-X-TCTTRCTGTCT-5'-induced cytokines secretion in human PBMC at 1:5 agonist to drug ratio; assay type: functional, cell-based; procedure, shortened: as §2
PBMC [12] = assay: Inhibition of 5'-TCTGTCRTTCT-X-TCTTRCTGTCT-5'-induced human PBMC proliferation treated 72 hrs before induction; assay type: functional, cell-based
PBMC [13] = assay: as §3; assay type: functional, cell-based; procedure, shortened: as §1; remark: listed apart in the source
PBMC [14] = assay: Inhibition of 5'-UGCUGUUCUG-X-GUCUUGUCGU-5'-induced cytokines secretion in human PBMC at 1:5 agonist to drug ratio; assay type: functional, cell-based; procedure, shortened: as §2
PBMC [15] = assay: Induction of IL12 secretion in human PBMC; assay type: functional, cell-based; procedure, shortened: as §1
[16] = target: T2, Toll-like receptor 9 (Homo sapiens) (UniProt Q9NR96); assay: Antagonist activity at TLR9 in human PBMC assessed as inhibition of 5'-TCTGTCRTTCT-X-TCTTRCTGTCT-5'-induced NF-kappaB activation at 40 ug/mL treated 1 hr before induction measured after 2 hrs; assay type: functional
T2 sequence (whole entry): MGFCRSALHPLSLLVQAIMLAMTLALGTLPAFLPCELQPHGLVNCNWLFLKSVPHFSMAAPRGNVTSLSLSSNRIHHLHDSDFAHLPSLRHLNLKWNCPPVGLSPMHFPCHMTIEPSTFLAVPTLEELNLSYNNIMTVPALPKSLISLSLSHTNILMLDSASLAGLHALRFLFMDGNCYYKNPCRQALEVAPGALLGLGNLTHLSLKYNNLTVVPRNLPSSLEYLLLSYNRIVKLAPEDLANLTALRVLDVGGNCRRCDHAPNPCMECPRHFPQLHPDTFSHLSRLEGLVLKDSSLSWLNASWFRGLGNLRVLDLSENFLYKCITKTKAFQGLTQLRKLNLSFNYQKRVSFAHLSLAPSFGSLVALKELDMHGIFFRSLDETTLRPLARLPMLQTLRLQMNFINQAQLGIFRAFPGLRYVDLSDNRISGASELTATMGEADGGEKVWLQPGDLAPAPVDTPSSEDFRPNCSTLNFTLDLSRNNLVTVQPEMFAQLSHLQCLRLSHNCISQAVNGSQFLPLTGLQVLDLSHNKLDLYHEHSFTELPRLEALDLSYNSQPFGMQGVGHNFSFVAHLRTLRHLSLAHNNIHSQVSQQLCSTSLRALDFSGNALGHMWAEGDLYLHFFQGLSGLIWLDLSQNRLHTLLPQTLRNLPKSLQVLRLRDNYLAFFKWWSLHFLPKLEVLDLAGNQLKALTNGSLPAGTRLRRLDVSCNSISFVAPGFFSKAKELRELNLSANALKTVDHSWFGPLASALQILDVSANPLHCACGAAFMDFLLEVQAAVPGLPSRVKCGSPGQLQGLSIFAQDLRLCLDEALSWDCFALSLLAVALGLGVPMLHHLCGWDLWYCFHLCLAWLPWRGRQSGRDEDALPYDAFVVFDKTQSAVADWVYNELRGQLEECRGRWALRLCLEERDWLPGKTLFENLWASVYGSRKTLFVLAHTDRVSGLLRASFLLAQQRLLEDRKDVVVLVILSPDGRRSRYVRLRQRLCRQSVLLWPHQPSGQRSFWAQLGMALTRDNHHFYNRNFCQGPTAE
Procedure, shortened: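 Human PBMCs plated at 1×10^7 cells/well were preincubated with antagonist at the indicated concentrations for 1 h. TLR9 or TLR7/8 agonist was then added for 2 h. Nuclear extracts were analysed for NF-κB by EMSA. One representative donor of three.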

[17] = target: T1, Toll-like receptor 9 (Mus musculus); assay: Antagonist activity at mouse TLR9 expressed in HEK293 cells assessed as inhibition of 5'-CTATCTGTCGTTCTCTGT-3'-induced NF-kappaB activation by SEAP reporter gene assay; assay type: functional, cell-based
Procedure, shortened: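 Mouse TLR9-HEK293 cells were transfected with a SEAP reporter for 6 h. They were then stimulated for 18 h with agonist (0.25 or 0.5 µg/mL) plus increasing antagonist concentrations or set agonist:antagonist ratios. Quanti-Blue read-out, reported as % NF-κB activity with agonist alone as 100%.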

PBMC [18] = assay: Induction of IFN-gamma secretion in human PBMC; assay type: functional, cell-based; procedure, shortened: as §1
PBMC [19] = assay: Induction of IL6 secretion in human PBMC; assay type: functional, cell-based; procedure, shortened: as §1
[20] = target: Toll-like receptor 7 (Homo sapiens) (UniProt Q9NYK1); assay: Agonist activity at TLR7/8 in human PBMC assessed as NF-kappaB activation at 100 ug/mL

Activity [4] | Activity [5] | Activity [16] | Activity [17] | Activity [20] | SMILES | Activity (PBMC [1]) | Activity (PBMC [2]) | Activity (PBMC [3]) | Activity (PBMC [6]) | Activity (PBMC [7]) | Activity (PBMC [8]) | Activity (PBMC [9]) | Activity (PBMC [10]) | Activity (PBMC [11]) | Activity (PBMC [12]) | Activity (PBMC [13]) | Activity (PBMC [14]) | Activity (PBMC [15]) | Activity (PBMC [18]) | Activity (PBMC [19])
Active | inactive | Active | Active | – | CO[C@@H]1[C@H](OP(=O)(S)OC[C@H]2O[C@@H](n3ccc(N)nc3=O)C[C@@H]2OP(=O)(S)OC[C@H]2O[C@@H](n3ccc4c(=O)[nH]c(N)nc43)C[C@@H]2OP(=O)(S)OC[C@H]2O[C@@H](n3cc(C)c(=O)[nH]c3=O)C[C@@H]2OP(=O)(S)OC[C@H]2O[C@@H](n3cc(C)c(=O)[nH]c3=O)C[C@@H]2OP(=O)(S)OC[C@H]2O[C@@H](n3ccc(N)nc3=O)C[C@@H]2OP(=O)(S)OC[C@H]2O[C@@H](n3cc(C)c(=O)[nH]c3=O)C[C@@H]2OP(=O)(S)OC[C@H]2O[C@@H](n3ccc(N)nc3=O)C[C@@H]2OP(=O)(S)OC[C@H]2O[C@@H](n3cc(C)c(=O)[nH]c3=O)C[C@@H]2OP(=O)(S)OC[C@H]2O[C@@H](n3cnc4c(=O)[nH]c(N)nc43)C[C@@H]2OP(=O)(S)OC[C@H]2O[C@@H](n3cc(C)c(=O)[nH]c3=O)C[C@@H]2O)[C@@H](COP(=O)(S)O[C@H]2[C@@H](OC)[C@H](n3cnc4c(=O)[nH]c(N)nc43)O[C@@H]2COP(=O)(S)O[C@H]2C[C@H](n3cc(C)c(=O)[nH]c3=O)O[C@@H]2COP(=O)(S)O[C@H]2C[C@H](n3ccc(N)nc3=O)O[C@@H]2COP(=O)(S)O[C@H]2C[C@H](n3cc(C)c(=O)[nH]c3=O)O[C@@H]2COP(=O)(S)O[C@H]2C[C@H](n3cnc4c(N)ncnc43)O[C@@H]2COP(=O)(S)O[C@H]2C[C@H](n3cc(C)c(=O)[nH]c3=O)O[C@@H]2COP(=O)(S)O[C@@H]2[C@H](O)[C@@H](n3ccc(N)nc3=O)O[C@H]2CO)O[C@H]1n1ccc(=O)[nH]c1=O (stereo not given in full) | inactive | Active | inactive | inactive | inactive | Active | inactive | inactive | Active | Active | inactive | Active | inactive | inactive | inactive
– | – | – | – | Active | Nc1ccn([C@@H]2O[C@H](COP(=O)(S)O[C@H]3[C@@H](O)[C@H](n4ccc(=O)[nH]c4=O)O[C@@H]3COP(=O)(S)O[C@H]3[C@@H](O)[C@H](n4ccc(=O)[nH]c4=O)O[C@@H]3COP(=O)(S)O[C@H]3[C@@H](O)[C@H](n4ccc5c(=O)[nH]c(N)nc54)O[C@@H]3COP(=O)(S)O[C@H]3[C@@H](O)[C@H](n4ccc(=O)[nH]c4=O)O[C@@H]3COP(=O)(S)O[C@H]3[C@@H](O)[C@H](n4ccc(N)nc4=O)O[C@@H]3COP(=O)(S)O[C@H]3[C@@H](O)[C@H](n4ccc5c(=O)[nH]c(N)nc54)O[C@@H]3COP(=O)(S)O[C@H]3[C@@H](O)[C@H](n4ccc(=O)[nH]c4=O)O[C@@H]3CO)[C@@H](OP(=O)(S)OC[C@H]3O[C@@H](n4ccc(=O)[nH]c4=O)[C@H](O)[C@@H]3OP(=O)(S)OC[C@H]3O[C@@H](n4ccc5c(=O)[nH]c(N)nc54)[C@H](O)[C@@H]3OP(=O)(S)OCC(O)COP(=O)(S)O[C@H]3[C@@H](O)[C@H](n4ccc5c(=O)[nH]c(N)nc54)O[C@@H]3COP(=O)(S)O[C@H]3[C@@H](O)[C@H](n4ccc(=O)[nH]c4=O)O[C@@H]3COP(=O)(S)O[C@H]3[C@@H](O)[C@H](n4ccc(N)nc4=O)O[C@@H]3COP(=O)(S)O[C@H]3[C@@H](O)[C@H](n4ccc(=O)[nH]c4=O)O[C@@H]3COP(=O)(S)O[C@H]3[C@@H](O)[C@H](n4ccc(=O)[nH]c4=O)O[C@@H]3COP(=O)(S)O[C@H]3[C@@H](O)[C@H](n4ccc5c(=O)[nH]c(N)nc54)O[C@@H]3COP(=O)(S)O[C@H]3[C@@H](O)[C@H](n4ccc(=O)[nH]c4=O)O[C@@H]3COP(=O)(S)O[C@H]3[C@@H](O)[C@H](n4ccc(N)nc4=O)O[C@@H]3COP(=O)(S)O[C@H]3[C@@H](O)[C@H](n4ccc5c(=O)[nH]c(N)nc54)O[C@@H]3COP(=O)(S)O[C@H]3[C@@H](O)[C@H](n4ccc(=O)[nH]c4=O)O[C@@H]3CO)[C@H]2O)c(=O)n1 (stereo not given in full) | Active | – | Active | Active | Active | – | Active | Active | – | – | Active | – | Active | Active | Active
